{
  "source": "ChEMBL document CHEMBL4477200",
  "about": "“Design, Synthesis, and Preclinical Evaluation of 4-Substituted-5-methyl-furo[2,3-d]pyrimidines as Microtubule Targeting Agents That Are Effective against Multidrug Resistant Cancer Cells” (J Med Chem, 2016)",
  "key": {"[1]": {"test_system": "HeLa", "test": "Cell cycle arrest in human HeLa cells assessed as accumulation at G2/M phase at 5 times IC50 after 18 hrs by flow cytometry (reference value: 17.11 +/- 1.09%)", "type": "functional"}, "[2]": {"molecular_target": "Tubulin (Homo sapiens) (UniProt P68371+Q9H4B7+P0DPH7+P68366+Q13509+Q71U36+P04350+Q3ZCM7+P07437+P68363+Q9BQE3+Q6PEY2+Q13885+Q9BVA1+Q9BUF5)", "test": "Induction of microtubule disruption in human HeLa cells assessed as multipolarization of spindle at 5 times IC50 incubated for 18 hrs by indirect immunofluorescence analysis relative to vehicle-treated control", "type": "cell-based", "method_in_brief": "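Mitotic spindles and microtubules were imaged by indirect immunofluorescence with a β-tubulin antibody and compared with vehicle-treated cells.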"}, "[3]": {"test_system": "A549", "test": "Cytotoxicity against human A549 cells assessed as growth inhibition after 48 hrs by SRB assay", "type": "functional", "conditions": "A549, 48 h"}, "[4]": {"test_system": "EKVX", "test": "Cytotoxicity against human EKVX cells assessed as growth inhibition after 48 hrs by SRB assay", "type": "functional"}, "[5]": {"test_system": "HOP-92", "test": "Cytotoxicity against human HOP92 cells assessed as growth inhibition after 48 hrs by SRB assay", "type": "functional", "conditions": "HOP-92, 48 h"}, "[6]": {"test_system": "NCI-H23", "test": "Cytotoxicity against human NCI-H23 cells assessed as growth inhibition after 48 hrs by SRB assay", "type": "functional", "conditions": "NCI-H23, 48 h"}, "[7]": {"test_system": "NCI-H460", "test": "Cytotoxicity against human NCI-H460 cells assessed as growth inhibition after 48 hrs by SRB assay", "type": "functional", "conditions": "NCI-H460, 48 h"}, "[8]": {"test_system": "SW-620", "test": "Cytotoxicity against human SW620 cells assessed as growth inhibition after 48 hrs by SRB assay", "type": "functional", "conditions": "SW-620, 48 h"}, "[9]": {"test_system": "SF-268", "test": "Cytotoxicity against human SF268 cells assessed as growth inhibition after 48 hrs by SRB assay", "type": "functional", "conditions": "SF-268, 48 h"}, "[10]": {"test_system": "SF-295", "test": "Cytotoxicity against human SF295 cells assessed as growth inhibition after 48 hrs by SRB assay", "type": "functional", "conditions": "SF-295, 48 h"}, "[11]": {"test_system": "SF-539", "test": "Cytotoxicity against human SF539 cells assessed as growth inhibition after 48 hrs by SRB assay", "type": "functional", "conditions": "SF-539, 48 h"}, "[12]": {"test_system": "SNB-75", "test": "Cytotoxicity against human SNB75 cells assessed as growth inhibition after 48 hrs by SRB assay", "type": "functional", "conditions": "SNB-75, 48 h"}, "[13]": {"test_system": "LOX IMVI", "test": "Cytotoxicity against human LOXIMVI cells assessed as growth inhibition after 48 hrs by SRB assay", "type": "functional"}, "[14]": {"test_system": "Malme-3M", "test": "Cytotoxicity against human MALME-3M cells assessed as growth inhibition after 48 hrs by SRB assay", "type": "functional"}, "[15]": {"test_system": "SK-MEL-5", "test": "Cytotoxicity against human SK-MEL-5 cells assessed as growth inhibition after 48 hrs by SRB assay", "type": "functional", "conditions": "SK-MEL-5, 48 h"}, "[16]": {"test_system": "UACC-62", "test": "Cytotoxicity against human UACC62 cells assessed as growth inhibition after 48 hrs by SRB assay", "type": "functional", "conditions": "UACC-62, 48 h"}, "[17]": {"test_system": "IGROV-1", "test": "Cytotoxicity against human IGROV1 cells assessed as growth inhibition after 48 hrs by SRB assay", "type": "functional", "conditions": "IGROV-1, 48 h"}, "[18]": {"test_system": "OVCAR-4", "test": "Cytotoxicity against human OVCAR4 cells assessed as growth inhibition after 48 hrs by SRB assay", "type": "functional", "conditions": "OVCAR-4, 48 h"}, "[19]": {"test_system": "OVCAR-8", "test": "Cytotoxicity against human OVCAR8 cells assessed as growth inhibition after 48 hrs by SRB assay", "type": "functional", "conditions": "OVCAR-8, 48 h"}, "[20]": {"test_system": "NCI/ADR-RES", "test": "Cytotoxicity against human NCI-ADR-RES cells assessed as growth inhibition after 48 hrs by SRB assay", "type": "functional"}, "[21]": {"test_system": "A498", "test": "Cytotoxicity against human A498 cells assessed as growth inhibition after 48 hrs by SRB assay", "type": "functional", "conditions": "A498, 48 h"}, "[22]": {"test_system": "ACHN", "test": "Cytotoxicity against human ACHN cells assessed as growth inhibition after 48 hrs by SRB assay", "type": "functional"}, "[23]": {"test_system": "CAKI-1", "test": "Cytotoxicity against human Caki1 cells assessed as growth inhibition after 48 hrs by SRB assay", "type": "functional", "conditions": "CAKI-1, 48 h"}, "[24]": {"test_system": "RXF 393", "test": "Cytotoxicity against human RXF393 cells assessed as growth inhibition after 48 hrs by SRB assay", "type": "functional", "conditions": "RXF 393, 48 h"}, "[25]": {"test_system": "TK-10", "test": "Cytotoxicity against human TK10 cells assessed as growth inhibition after 48 hrs by SRB assay", "type": "functional", "conditions": "TK-10, 48 h"}, "[26]": {"test_system": "MDA-MB-231", "test": "Cytotoxicity against human MDA-MB-231 cells assessed as growth inhibition after 48 hrs by SRB assay", "type": "functional", "conditions": "MDA-MB-231, 48 h"}, "[27]": {"test_system": "SK-OV-3", "test": "Antiproliferative activity against multidrug resistant human SKOV3 cells expressing MDR1-M6/6 after 48 hrs by SRB assay", "type": "functional, cell-based", "conditions": "SK-OV-3, 48 h", "method_in_brief": "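SRB assay; IC50 is the mean of three independent experiments, each run in triplicate. Cells were kept at 37 °C under 5% CO2. HeLa and SK-OV-3 lines (parental and MDR1-M6/6) were grown in Basal Medium Eagle with 10% FBS, 1% GlutaMAX and 50 µg/mL gentamycin. HeLa WTβIII was grown in DMEM with 10% FBS.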"}, "[28]": {"test_system": "HeLa", "test": "Relative ratio of IC50 for human HeLa cells expressing wild type beta3 tubulin to IC50 for human HeLa cells", "type": "functional"}, "[29]": {"test_system": "Tubulin (Rattus norvegicus)", "test": "Induction of microtubule depolymerization in rat A10 cells at 2 times EC50 incubated for 18 hrs by indirect immunofluorescence analysis"}, "[30]": {"test_system": "MDA-MB-435", "test": "Antitumor activity against human MDA-MB-435 cells xenografted in nude mouse assessed as tumor growth inhibition at 60 mg/kg, ip dosed on day 0 to 2 and 50 mg/kg, ip on day 8 relative to control"}},
  "note": "Activity calls are given as the source filed them. The calls are words filed in the database; no cut-off is given here.",
  "data": [
    {"molecule": "COc1ccc(N(C)c2ncnc3occ(C)c23)cc1", "values": [
      {"measurement": "Activity", "setting": "[1]", "value": 66.99, "unit": "%"},
      {"measurement": "Activity", "setting": "[2]", "value": "Active"},
      {"measurement": "GI50", "setting": "[3]", "value": "< 10", "unit": "nM"},
      {"measurement": "GI50", "setting": "[4]", "value": "< 10", "unit": "nM"},
      {"measurement": "GI50", "setting": "[5]", "value": 62.5, "unit": "nM"},
      {"measurement": "GI50", "setting": "[6]", "value": "< 10", "unit": "nM"},
      {"measurement": "GI50", "setting": "[7]", "value": "< 10", "unit": "nM"},
      {"measurement": "GI50", "setting": "[8]", "value": "< 10", "unit": "nM"},
      {"measurement": "GI50", "setting": "[9]", "value": 10.1, "unit": "nM"},
      {"measurement": "GI50", "setting": "[10]", "value": "< 10", "unit": "nM"},
      {"measurement": "GI50", "setting": "[11]", "value": "< 10", "unit": "nM"},
      {"measurement": "GI50", "setting": "[12]", "value": "< 10", "unit": "nM"},
      {"measurement": "GI50", "setting": "[13]", "value": "< 10", "unit": "nM"},
      {"measurement": "GI50", "setting": "[14]", "value": 38.7, "unit": "nM"},
      {"measurement": "GI50", "setting": "[15]", "value": "< 10", "unit": "nM"},
      {"measurement": "GI50", "setting": "[16]", "value": 29.6, "unit": "nM"},
      {"measurement": "GI50", "setting": "[17]", "value": "< 10", "unit": "nM"},
      {"measurement": "GI50", "setting": "[18]", "value": "< 10", "unit": "nM"},
      {"measurement": "GI50", "setting": "[19]", "value": "< 10", "unit": "nM"},
      {"measurement": "GI50", "setting": "[20]", "value": "< 10", "unit": "nM"},
      {"measurement": "GI50", "setting": "[21]", "value": "< 10", "unit": "nM"},
      {"measurement": "GI50", "setting": "[22]", "value": 22.5, "unit": "nM"},
      {"measurement": "GI50", "setting": "[23]", "value": "< 10", "unit": "nM"},
      {"measurement": "GI50", "setting": "[24]", "value": "< 10", "unit": "nM"},
      {"measurement": "GI50", "setting": "[25]", "value": 75.3, "unit": "nM"},
      {"measurement": "GI50", "setting": "[26]", "value": "< 10", "unit": "nM"},
      {"measurement": "IC50", "setting": "[27]", "value": 8.4, "unit": "nM"},
      {"measurement": "Ratio IC50", "setting": "[28]", "value": 0.9},
      {"measurement": "Activity", "setting": "[29]", "value": "Active"},
      {"measurement": "TGI", "setting": "[30]", "value": "Active"}
    ]}
  ]
}
